ChEMBL document CHEMBL1144123, “Activity of triterpenoid glycosides from the root bark of Mussaenda macrophylla against two oral pathogens” (1999)
≈ marks a conversion by molar mass, not a printed value. Calls of active or inactive are those of the source. The calls are words filed in the database; no cut-off is given here.

Columns and labels:
Porphyromonas gingivalis = experiment: Antibacterial activity against Porphyromonas gingivalis after 48 hrs by microtiter plate method; assay type: functional
Procedure, shortened: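 Broth microdilution in trypticase soy broth-yeast extract with 0.05% cysteine hydrochloride, menadione (0.02 μg/mL), hemin (5 μg/mL) and 0.02% potassium nitrate. Inoculum 5 × 10^5 CFU/mL; serially diluted test agent, triplicates per concentration. Incubated anaerobically (10% H₂, 5% CO₂, 85% N₂), 37 °C, 48 h. Turbidity read at 650 nm; MIC = lowest concentration keeping absorbance <0.05.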

Streptococcus mutans = experiment: Antibacterial activity against Streptococcus mutans after 48 hrs by microtiter plate method; assay type: functional
Procedure, shortened: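 Brain-heart infusion broth, inoculum 5 × 10^6 CFU/mL, serial dilutions of test agent in triplicate per concentration, 37 °C for 48 h. Controls were inoculated medium without test agent; blanks were uninoculated medium. Growth read spectrophotometrically at 650 nm; MIC taken as minimum concentration limiting turbidity to <0.05 absorbance.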

Compound | MIC (Porphyromonas gingivalis) | MIC (Streptococcus mutans) | Activity (Porphyromonas gingivalis)
O=c1c(O)c(-c2cc(O)c(O)c(O)c2)oc2cc(O)cc(O)c12 | – | – | Active
COc1cc(O)c2c(=O)c(O)c(-c3ccc(O)cc3)oc2c1 | – | – | Active
CC(=O)O[C@H]1CC[C@]2(C)[C@H]3CC=C4[C@@H]5CC(C)(C)CC[C@]5(C(=O)O)CC[C@@]4(C)[C@]3(C)CC[C@H]2C1(C)C [ACETYL OLEANOLIC ACID] | 39 µg/mL (≈ 78.2 µM) | > 1250 µg/mL | –
CC1(C)CC[C@]2(C(=O)O)CC[C@]3(C)C(=CC[C@@H]4[C@@]5(C)CC[C@H](O)C(C)(C)[C@@H]5CC[C@]43C)[C@@H]2C1 [OLEANOLIC_ACID] | 625 µg/mL (≈ 1370 µM) | – | –
O=c1c(O)c(-c2ccc(O)cc2)oc2cc(O)cc(O)c12 | – | – | Active
N=C(NCCCCCCNC(=N)NC(=N)Nc1ccc(Cl)cc1)NC(=N)Nc1ccc(Cl)cc1 [CHLORHEXIDINE] | 0.312 µg/mL (≈ 0.617 µM) | 0.312 µg/mL (≈ 0.617 µM) | –

Now from value to compound, other results behind:

MIC (Porphyromonas gingivalis) | MIC (Streptococcus mutans) | Compound | Activity (Porphyromonas gingivalis)
312 µg/mL (≈ 468 µM) | > 1250 µg/mL | CC1(C)CC[C@]2(C(=O)O[C@@H]3O[C@H](CO)[C@@H](O)[C@H](O)[C@H]3O)[C@H](O)C[C@]3(C)C(=CC[C@@H]4[C@@]5(C)C[C@H](O)[C@H](O)C(C)(C)[C@@H]5[C@H](O)C[C@]43C)[C@@H]2C1 | –
312 µg/mL (≈ 384 µM) | > 1250 µg/mL | C[C@@H]1O[C@@H](OC(=O)[C@]23CCC(C)(C)C[C@H]2C2=CC[C@@H]4[C@@]5(C)C[C@H](O)[C@H](O[C@@H]6O[C@H](CO)[C@@H](O)[C@H](O)[C@H]6O)C(C)(C)[C@@H]5[C@H](O)C[C@@]4(C)[C@]2(C)C[C@H]3O)[C@H](O)[C@H](O)[C@H]1O | –
156 µg/mL (≈ 125 µM) | > 1250 µg/mL | C/C(=C\C=C\[C@@H](C)[C@H]1CC[C@@]2(C)[C@@H]3CC[C@H]4C(C)(C)[C@@H](O[C@H]5O[C@@H](CO)[C@H](O)[C@@H](O[C@@H]6O[C@H](CO)[C@@H](O)[C@H](O)[C@H]6O)[C@@H]5O[C@@H]5O[C@H](CO[C@H]6O[C@@H](CO)[C@H](O)[C@@H](O)[C@@H]6O)[C@@H](O)[C@H](O)[C@H]5O[C@@H]5O[C@@H](C)[C@H](O)[C@@H](O)[C@H]5O)CC[C@@]45C[C@@]35CC[C@]12C)C(=O)O | –
78 µg/mL (≈ 94.1 µM) | > 1250 µg/mL | C[C@@H]1O[C@@H](OC(=O)[C@]23CCC(C)(C)C[C@H]2C2=CC[C@@H]4[C@@]5(C)C[C@H](O)[C@H](O[C@@H]6O[C@H](CO)[C@@H](O)[C@H](O)[C@H]6O)[C@@](C)(CO)[C@@H]5[C@H](O)C[C@@]4(C)[C@]2(C)C[C@H]3O)[C@H](O)[C@H](O)[C@H]1O | –
78 µg/mL (≈ 161 µM) | > 1250 µg/mL | CC(=O)O[C@H]1CC[C@]2(C)[C@H]3CC=C4[C@@H]5CC(C)(C)CC[C@]5(C)CC[C@@]4(C)[C@]3(C)C[C@@H](O)[C@H]2C1(C)C | –
